Compound activity: PubChem BioAssay, several laboratories
A selection: hits, their analogues and other compounds. The true share with any hit is near 2.5%.
DNMT1 block: human DNMT1 methyltransferase inhibitors, primary screen, biochemical, molecular beacon, fluorescence, HinP1I cleavage, uHTS; DNA (cytosine-5)-methyltransferase 1 (Homo sapiens), P26358; inhibition (reported as % activation of signal), % at 10 µM; 0.83% of 360,000 active; AID 588458, 2011; in the data active = inhibition above about 50%
Target sequence (P26358 504-1616 limits assumed): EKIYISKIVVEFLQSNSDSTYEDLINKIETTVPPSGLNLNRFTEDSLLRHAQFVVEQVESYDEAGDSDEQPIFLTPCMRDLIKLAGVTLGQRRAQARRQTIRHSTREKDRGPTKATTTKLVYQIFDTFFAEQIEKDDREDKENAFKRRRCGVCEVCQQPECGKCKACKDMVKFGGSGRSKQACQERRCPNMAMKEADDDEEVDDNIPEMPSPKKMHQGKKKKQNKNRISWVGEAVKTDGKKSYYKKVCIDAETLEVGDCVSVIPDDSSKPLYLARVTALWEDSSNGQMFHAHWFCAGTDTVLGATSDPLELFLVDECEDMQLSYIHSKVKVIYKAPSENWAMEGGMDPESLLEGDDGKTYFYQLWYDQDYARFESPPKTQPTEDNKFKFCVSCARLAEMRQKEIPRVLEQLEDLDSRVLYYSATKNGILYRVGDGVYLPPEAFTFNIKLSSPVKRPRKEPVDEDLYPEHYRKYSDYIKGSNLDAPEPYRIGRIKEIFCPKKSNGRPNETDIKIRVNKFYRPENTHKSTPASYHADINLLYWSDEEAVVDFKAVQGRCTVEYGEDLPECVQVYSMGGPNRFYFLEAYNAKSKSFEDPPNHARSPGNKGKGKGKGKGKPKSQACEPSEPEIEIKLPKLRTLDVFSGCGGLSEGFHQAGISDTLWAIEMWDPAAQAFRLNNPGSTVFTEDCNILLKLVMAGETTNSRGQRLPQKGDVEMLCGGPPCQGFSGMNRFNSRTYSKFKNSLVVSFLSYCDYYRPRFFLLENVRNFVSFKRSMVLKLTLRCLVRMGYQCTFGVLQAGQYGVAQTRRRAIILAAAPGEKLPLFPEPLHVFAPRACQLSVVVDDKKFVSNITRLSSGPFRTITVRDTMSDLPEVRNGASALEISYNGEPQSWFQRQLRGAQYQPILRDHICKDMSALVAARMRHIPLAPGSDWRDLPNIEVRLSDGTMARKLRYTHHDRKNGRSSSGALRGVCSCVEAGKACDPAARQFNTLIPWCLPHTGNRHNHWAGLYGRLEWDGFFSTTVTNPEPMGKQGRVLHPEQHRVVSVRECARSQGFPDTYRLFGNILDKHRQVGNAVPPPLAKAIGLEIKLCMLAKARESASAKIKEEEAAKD
MBD2 inh: inhibitors of MBD2 binding to methylated DNA, primary screen, biochemical, TR-FRET, DNA-binding domain, human; Methyl-CpG-binding domain protein 2 (Homo sapiens), Q9UBB5; MBD2 binding to methylated oligonucleotide; inhibition, % at 4.4 µM; 0.31% of 370,000 active; in the data active = inhibition above about 13%
SUMO1-SIM PPI: modulators of SUMO1 protein-protein interactions, primary screen, biochemical, uHTS; 0.33% of 360,000 active; SUMO1 binding to a labelled peptide, TR-FRET, 1 h; inhibition, % at 20 µM; AID 602429, 2012; in the data active = inhibition above about 37%
UHRF1 binding: UHRF1 methylated DNA binding inhibitors, primary screen, counter-screen for MBD2 inhibitor project, biochemical, TR-FRET, human UHRF1, single concentration; E3 ubiquitin-protein ligase UHRF1 (Homo sapiens), Q96T88; UHRF1 binding to methylated oligo; 0.75% of 370,000 active; AID 687016, 2013; inhibition, % at 4.4 µM; in the data active = inhibition above about 21%;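 note: UHRF1 SRA domain binding a hemimethylated CpG hairpin DNA probe; 0% = median of test compound wells and 100% = reference inhibitor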
Pemphigus Ab inh: inhibitors of pemphigus antibody binding to DSG3, primary screen, biochemical, bead-based, flow cytometry, scFv-GFP; DSG3-coupled beads, scFv-anti-DSG3-GFP binding; hits give low values; binding (percent of control), % at 10 µM; 0.48% of 310,000 active;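 active = binding more than 3 SD below its plate's average and above zero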;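 note: hits lower antibody fragment binding to DSG3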
NS3 helicase inh: inhibitors of HCV NS3 helicase, primary screen, biochemical, Cy5 molecular beacon fluorescence; 0.56% of 290,000 active; inhibition, % at 10.9 µM; NS3 helicase DNA unwinding; AID 1800, 2009; Hepatitis C virus NS3 helicase;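 active = inhibition above the mean of all tested compounds plus 3 SD, set per campaign, cut at about 35% in these data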;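 note: 0% = DMSO wells and 100% = thioflavine S control wells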
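System: NS3 helicase fragment of HCV / Schedule: 1 h at 25 °C / Control set: DMSO alone as 0% and 110 µM thioflavine S as 100% / Reagent: Cy5/quencher beacon DNA duplex and ATP to start / Technique: Cy5 fluorescence / Replication: singlicate / Evaluation: % inhibition of end-to-start signal ratio versus controls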
* marks the source's active call; other numbers are inactive results.

CC(C)(C)C(=O)/C(C#N)=C/c1cccs1 was read as DNMT1 block -3.2, MBD2 inh -3.3, SUMO1-SIM PPI -21.8, UHRF1 binding 1.3 and NS3 helicase inh 1.0.
Cc1cccc(NC(=O)CN2C(=O)S/C(=C\c3ccc(-c4cccc(C(=O)O)c4C)o3)C2=O)c1 was read as MBD2 inh 1.4, UHRF1 binding 4.4, Pemphigus Ab inh 149.9 and NS3 helicase inh 15.1.
For O=C(O)c1cccc(-c2ccc(/C=C3/SC(=Nc4ccccc4)N(Cc4cccnc4)C3=O)o2)c1 the results were DNMT1 block 23.1, MBD2 inh 6.5, SUMO1-SIM PPI 81.9*, UHRF1 binding 4.5, Pemphigus Ab inh 103.7 and NS3 helicase inh 35.5.
Cc1cc(NC(=O)CSc2ccc3nnc(CCNS(=O)(=O)c4ccccc4)n3n2)no1 was read as DNMT1 block -1.4, MBD2 inh -0.3, SUMO1-SIM PPI -1.1, UHRF1 binding -3.4, Pemphigus Ab inh 95.1 and NS3 helicase inh 4.8.
Screening O=C(/C=C/c1cc[n+](CC(=O)c2ccc3cccc4c3c2CC4)cc1)c1ccc2cccc3c2c1CC3 returned DNMT1 block 102.3*, SUMO1-SIM PPI 131.6*, Pemphigus Ab inh 63.1* and NS3 helicase inh -15.3.
For CNC(=S)N1CCN(c2nc(-c3ccc(Cl)cc3)cs2)CC1 the results were DNMT1 block -3.8, MBD2 inh 5.0, SUMO1-SIM PPI -3.6, UHRF1 binding -2.2, Pemphigus Ab inh 97.3 and NS3 helicase inh -21.2.
Screening Cc1ccc(NC(=O)Nn2cnnc2)cc1Cl returned DNMT1 block 2.2, MBD2 inh -5.2, SUMO1-SIM PPI 49.1*, UHRF1 binding 2.1, Pemphigus Ab inh 99.8 and NS3 helicase inh -0.2.
CCC(C)(C)NC(=O)C(c1ccncc1)N(C(=O)Cn1nnc2ccccc21)c1cc2c(cc1C(C)=O)OCO2 (stereo not given) was read as DNMT1 block 0.1, MBD2 inh -3.5, SUMO1-SIM PPI -2.9, UHRF1 binding -5.8, Pemphigus Ab inh 84.2* and NS3 helicase inh -8.6.
COc1ccc(NC(=O)[C@H](CCS(C)(=O)=O)N2Cc3ccccc3C2=O)c(OC)c1 was read as DNMT1 block -3.4, MBD2 inh -4.3, SUMO1-SIM PPI -4.0, UHRF1 binding -1.5, Pemphigus Ab inh 100.5 and NS3 helicase inh 5.5.
CCCOc1ccc(N2C(=O)CC(N(CCCO)C(=O)CC)C2=O)cc1 (stereo not given) was read as DNMT1 block -0.8, MBD2 inh -1.7, SUMO1-SIM PPI 1.6, UHRF1 binding 2.4, Pemphigus Ab inh 114.1 and NS3 helicase inh 0.4.
Screening CC(=O)Nc1ccc(OC(=O)c2c(-c3ccccc3Cl)noc2C)cc1 returned DNMT1 block -4.2, MBD2 inh 0.4, SUMO1-SIM PPI 37.1*, UHRF1 binding 0.1, Pemphigus Ab inh 103.2 and NS3 helicase inh -2.8.
COc1ccc2c(-c3ccccc3)cc(SC(C)C(N)=O)nc2c1 (stereo not given) was read as DNMT1 block -1.4, MBD2 inh 0.3, SUMO1-SIM PPI -77.2, UHRF1 binding -1.7, Pemphigus Ab inh 100.4 and NS3 helicase inh -15.1.
`CCOC(=O)C1CCCN(c2c(C(=O)c3ccccc3)cnc3ccccc23)C1` (stereo not given) gave DNMT1 block -1.9, MBD2 inh 3.8, SUMO1-SIM PPI -6.7, UHRF1 binding 38.0*, Pemphigus Ab inh 89.9 and NS3 helicase inh -14.8.
Screening CC(=O)Nc1ccc(S(=O)(=O)NCCSc2ccccn2)cc1 returned DNMT1 block -0.1, MBD2 inh 5.2, SUMO1-SIM PPI -0.5, UHRF1 binding 20.9*, Pemphigus Ab inh 99.4 and NS3 helicase inh -0.4.
`COC(=O)Cc1ccc(NC(=S)NCC(C)C)cc1` gave DNMT1 block 1.0, MBD2 inh 6.4, SUMO1-SIM PPI 3.3, UHRF1 binding -1.8, Pemphigus Ab inh 108.1 and NS3 helicase inh 5.9.
Cc1cccc(NC(=O)C2CCN(C(=O)c3ccco3)CC2)c1C was read as DNMT1 block 0.3, MBD2 inh -1.9, SUMO1-SIM PPI 0.4, UHRF1 binding 0.6, Pemphigus Ab inh 102.1 and NS3 helicase inh -13.8.
`O=C(CSc1ncnc2nc[nH]c12)Nc1ccccc1C(F)(F)F` gave DNMT1 block -0.2, MBD2 inh -6.3, SUMO1-SIM PPI -0.2, UHRF1 binding -3.6, Pemphigus Ab inh 115.3 and NS3 helicase inh 0.9.
COc1ccc(CNC(=O)c2c(O)c3cc(OC)c(OC)cc3[nH]c2=O)cc1OC was read as DNMT1 block 41.4, MBD2 inh -1.3, SUMO1-SIM PPI -2.1, UHRF1 binding -0.9, Pemphigus Ab inh 78.9* and NS3 helicase inh 2.7.
Screening N#C/C(C(=O)NCc1ccccc1)=C1/N=C(NC(=O)c2cccs2)c2ccccc21 returned DNMT1 block 0.2, MBD2 inh 1.2, SUMO1-SIM PPI 34.9, UHRF1 binding -6.1, Pemphigus Ab inh 85.0* and NS3 helicase inh 0.0.
`COCCn1c(SCC(=O)N2CCC(C)CC2)nc2c([nH]c3ccccc32)c1=O` gave DNMT1 block 0.8, MBD2 inh 2.5, SUMO1-SIM PPI 11.9, UHRF1 binding -3.9, Pemphigus Ab inh 106.0 and NS3 helicase inh -15.5.
For CC(Sc1ncnc2sccc12)C(=O)Nc1ccc(S(N)(=O)=O)cc1 (stereo not given) the results were DNMT1 block -4.4, MBD2 inh -4.7, SUMO1-SIM PPI 3.9 and UHRF1 binding 3.6.
Screening COC(=O)COc1cccc2c(=O)n(CC(=O)Nc3ccc4c(c3)OCCO4)ccc12 returned DNMT1 block 1.2, MBD2 inh -1.9, SUMO1-SIM PPI 2.2, UHRF1 binding 0.0, Pemphigus Ab inh 51.4* and NS3 helicase inh 2.3.
For Cc1c(N=C2C=CC(=O)c3ccccc32)c(=O)n(-c2ccccc2)n1C the results were DNMT1 block 15.3, MBD2 inh -16.9, SUMO1-SIM PPI 35.6, UHRF1 binding -10.1, Pemphigus Ab inh 100.9 and NS3 helicase inh 6.4.
COc1cc(/C=C2\SC(N)=NC2=O)ccc1OCC(=O)Nc1ccc(C)cc1 was read as DNMT1 block 53.6*, MBD2 inh -2.4, SUMO1-SIM PPI 6.1, UHRF1 binding -1.4, Pemphigus Ab inh 126.0 and NS3 helicase inh -0.7.
Cn1c(SCC(=O)NCc2cccs2)nnc1-c1ccc(O)cc1 was read as DNMT1 block -1.7, MBD2 inh 6.4, SUMO1-SIM PPI -1.9, UHRF1 binding 4.0, Pemphigus Ab inh 104.6 and NS3 helicase inh -15.1.
For COC(=O)[C@]1(C)N[C@H](CN(C)C(=O)Nc2ccc(OC)cc2)[C@@H]2C(=O)N(C)C(=O)[C@@H]21 the results were DNMT1 block 4.2, MBD2 inh -0.3, SUMO1-SIM PPI -4.7, UHRF1 binding -0.3 and Pemphigus Ab inh 79.8*.
